NALP1 yeast inh: NALP1 inflammasome inhibitors in reconstituted yeast, colorimetric, S. cerevisiae, triplicate retest | S. cerevisiae NALP1/ASC/caspase-1 growth, X-gal OD620, 72 h | inhibition, % at 10 µM | actives 0.61% (n = 280,000) | AID 2071, 2009; in the data active = inhibition mostly above about 24%, no sharp cut-off; inactive = mostly below about 32%
UBC9 SUMO inh: inhibitors of in vitro SUMOylation cascade, primary screen, biochemical, HTRF, uHTS; SUMO-conjugating enzyme UBC9 (Homo sapiens), P63279; HTRF SUMOylation assay, SAE1/SAE2 + UBC9; inhibition, % at 35 µM; actives 0.36% (n = 290,000); AID 2006, 2009; in the data active = inhibition above about 50%, passing the limit was not always enough
Target sequence (P63279 whole entry, looked up): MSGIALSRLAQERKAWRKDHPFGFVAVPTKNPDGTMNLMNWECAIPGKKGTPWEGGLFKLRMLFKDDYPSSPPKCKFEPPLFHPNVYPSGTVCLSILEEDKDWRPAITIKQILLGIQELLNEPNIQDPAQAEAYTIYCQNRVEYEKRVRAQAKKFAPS
IMP-1 inh: IMP-1 metallo-beta-lactamase inhibitors, primary screen, biochemical, epi-absorbance readout, Pseudomonas aeruginosa enzyme; metallo-beta-lactamase IMP-1 (Pseudomonas aeruginosa); purified IMP-1, nitrocefin hydrolysis, epi-absorbance fluorescence; inhibition, % at 5.6 µM; actives 0.45% (n = 290,000); AID 1556, 2009;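 active = inhibition above the mean plus 3 SD of all compounds in the same screening run, cut at about 4.5% in these data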;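 note: 0% = IMP-1 with DMSO and 100% = DMSO wells lacking enzyme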
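System: purified IMP-1; amount: IMP-1 0.2 nM before substrate addition; compound: single dose, 5.6 µM; times: 25 °C, 15 min preincubation, 25 min reaction; signal: Epi-absorbance via hydrolysed-nitrocefin quenching of white-plate fluorescence, 480/530 nm, EDTA stop; benchmarks: DMSO with and without IMP-1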
VIM-2 inh: VIM-2 metallo-beta-lactamase inhibitors, primary screen, biochemical, epi-absorbance readout, Pseudomonas aeruginosa enzyme. actives 0.89% (n = 290,000). inhibition, % at 5.6 µM. AID 1527, 2009. purified VIM-2, nitrocefin hydrolysis, epi-absorbance fluorescence;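 active = inhibition above the mean of all tested compounds plus 3 SD, cutoff set per screening run, cut at about 7.5% in these data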;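 note: red hydrolysis product quenches plate fluorescence so inhibitors raise well fluorescence; 0% = enzyme with DMSO and 100% = DMSO without enzyme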
DNA FID counter: compounds displacing fluorescent DNA intercalator, primary screen, artefact control for HCV NS3 helicase inhibitor project, biochemical, FID fluorescence; DNA fluorescent intercalator displacement; inhibition, % at 7.9 µM; actives 0.17% (n = 290,000); AID 1845, 2009; in the data active = inhibition above about 37%;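 note: 0% = vehicle and 100% = reference compound; higher means more ethidium bromide displaced from hairpin DNA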
SUMO Mot1 rescue: yeast Mot1-301 growth rescue at high temperature, primary screen, SUMOylation pathway inhibitor project, S. cerevisiae, ATP luminescence, 38.5C | growth rescue, % at 18.8 µM | actives 1% (n = 320,000) | S. cerevisiae Mot1-301 growth rescue; percent above DMSO median, 100 means doubled | AID 2716, 2010;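 active = every valid replicate shows activation above 250% relative to neutral control wells; inactive = the rest, any valid replicate at or below 250%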;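 note: OY570 slx delta 5 strain wells were the positive control but not used for scaling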
Mot1 SUMO dose: growth restoration of Mot1-301 yeast on galactose, dose response, SUMO pathway inhibitor project, whole organism, S. cerevisiae, ATP luminescence, cherry-picked samples; S. cerevisiae Mot1-301 galactose growth, 24 h; -100 = growth of slx-deleted rescue strain; growth activity, percent, % at 42 µM; AID 493004, 2010; 2,300 tested, under 10 active; shares compounds with SUMO Mot1 rescue;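 active = Signal drops as the depositor expects, and the fitted half-maximal dose is no more than ten times the top valid tested dose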;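 note: more negative values mean stronger growth rescue toward the control strain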
Numbers without * were called inactive; ? = inconclusive; . = no result given; + = active, no number. The list is not random: actives were taken first. Their share in the collection is about 2.9%.

SMILES	NALP1 yeast inh	UBC9 SUMO inh	IMP-1 inh	VIM-2 inh	DNA FID counter	SUMO Mot1 rescue	Mot1 SUMO dose
O=c1c2ccccc2oc2ccc(Oc3ccccc3)cc12	10.4	-13.0	-3.0	-0.2	-14.4	-8.1	.
Cc1cc(C(F)(F)F)nc(SCC(=O)Nc2cc(C)on2)n1	12.8	15.0	-1.7	-2.8	1.0	+	0.2
CCCC(=O)NC(C)c1nc2ccccc2[nH]1 (centres undefined)	16.4	10.9	-5.6	-3.9	-6.8	594.7*	0.5
Cc1ccc(S(=O)(=O)Nc2n[nH]nc2C(=O)NC2CCCCC2)cc1	-0.1	6.5	-3.5	-2.0	-32.8	517.4*	-0.2
CCc1nnc2n1N=C(c1ccc(Cl)cc1)CS2	0.9	5.8	-0.1	0.4	-16.4	394.3*	-0.1
CNS(=O)(=O)c1cccc(C(=O)OCC(=O)Nc2ccc(OC)cc2[N+](=O)[O-])c1	-17.7	-20.8	-2.0	-1.2	-11.6	810.3*	0.3
CCCCN(C(=O)c1cnccn1)c1c(N)n(CCC)c(=O)[nH]c1=O	.	.	.	.	.	20.5	.
Cc1cc(C(=O)COC(=O)c2ccc(N)c([N+](=O)[O-])c2)c(C)n1Cc1ccc2c(c1)OCO2	.	19.6	-2.5	-0.1	1.1	2.5	.
COc1ccccc1CCC(=O)Nc1ccc2c(c1)CN(Cc1ccc(CO)o1)CC2	11.2	11.3	0.0	-0.5	-22.4	-12.3	.
Nc1c(C(=O)NCc2ccc3c(c2)OCO3)nnn1CC(=O)Nc1ccc(Br)cc1	19.5	17.4	0.6	-3.9	-6.7	-9.2	.
COc1c(-c2ccccc2)oc2c(ccc3occc32)c1=O	.	.	.	.	.	1.1	.
CS(=O)(=O)C1=NSC2=NC(=O)/C(=C\c3ccc(OS(=O)(=O)c4ccccc4)cc3)C(=N)N21	9.7	14.7	-2.6	-3.1	-16.5	399.1*	0.5
O=C(C(=O)N1CCCC1)c1c(-c2ccccc2)[nH]c2ccccc12	-0.5	20.0	-1.0	-0.4	-8.4	-4.6	.
Cc1cc(C(F)F)n2ncc(C(=O)NCCc3ccccc3Cl)c2n1	-3.2	5.0	-3.2	-1.3	-32.2	177.5	.
COCCNc1ccc(-c2nn(C)c(=O)c3ccccc23)cc1[N+](=O)[O-]	.	11.5	-2.2	1.7	-11.1	0.6	.
Cc1ccc(C)c(C(C)NC(=O)c2ccncc2)c1 (centres undefined)	6.4	-11.2	-2.5	-1.1	0.4	751.6*	-0.4
COc1ccc(NC(=O)c2cc(C)no2)cc1Cl	13.9	-12.7	-2.4	0.6	-1.4	431.9*	-0.2
CCOc1cccc(CN(C)CC2CCCN(CCc3ccc(Cl)cc3)C2)c1O (centres undefined)	18.5	-11.5	1.3	-0.4	11.3	11.6	.
CC1CCN(Cc2nnnn2CCCC(=O)N(C)C2CCOC2)CC1 (centres undefined)	3.1	14.8	-0.7	-1.2	-13.1	-2.3	.
CCOc1ccc(NC(=O)c2ccccc2NC(=O)CNC2CCCC(C)C2C)cc1 (centres undefined)	.	.	.	.	.	-4.9	.
Cn1c(C(=O)N2CCOCC2)cc2c(=O)n3ccccc3nc21	-6.2	?	-4.1	-0.9	-8.3	-2.4	.
COC(=O)c1cc(NC(=O)c2cc(-c3ccc(Cl)cc3)oc2C(F)(F)F)ccc1N1CCOCC1	.	7.0	-1.5	-0.8	-23.6	-7.4	.
CCN1C(=S)N[C@@H](c2cccs2)C(C(=O)OC)=C1C	7.2	8.0	-3.0	-1.4	-8.1	895.7*	-0.2
Cc1cc(C)cc(-n2ncc3c2CCCC3NC(=O)c2cc(C)[nH]n2)c1 (centres undefined)	10.9	4.8	-2.7	-0.1	-38.2	640.9*	-0.1
COc1ccccc1-n1nnnc1SCC(=O)N(CC(C)C)C1CCS(=O)(=O)C1 (centres undefined)	-7.4	-0.5	-1.4	-2.4	-28.4	-11.0	.
SMILES	NALP1 yeast inh	UBC9 SUMO inh	IMP-1 inh	VIM-2 inh	DNA FID counter	SUMO Mot1 rescue	Mot1 SUMO dose
O=C(C1CCC(CNc2c(N3CCCCC3)c(=O)c2=O)CC1)N1CCN(C2CCCCC2)CC1 (centres undefined)	7.4	16.4	-0.2	-0.3	-3.6	499.1*	0.6
Cc1ccccc1-c1nc2ccc(Cl)cc2c(=O)n1O	-0.4	15.9	-1.5	-3.1	-1.3	613.0*	-0.5
CCCCn1c(N)c(N(CCOC)C(=O)c2ccc(Cl)c(S(=O)(=O)N3CCCCC3)c2)c(=O)[nH]c1=O	.	.	.	.	.	697.6*	0.3
O=C(C1CCN(S(=O)(=O)N2CCC3(CC2)OCCO3)CC1)N1CCC(Cc2ccccc2)CC1	-5.6	15.5	-1.7	-3.1	-34.7	398.5*	0.5
CCN(CC)CCN(C(=O)C1=COCCO1)c1nc2ccc(C)cc2s1	10.8	-5.4	-1.3	0.7	15.2	30.1	.
COc1ccc(C(C)=O)cc1CN(c1ccccc1OC)S(=O)(=O)c1cccs1	4.5	5.5	-3.2	-0.1	-29.9	369.9*	0.1
O=C(Nc1ccc(C(=O)NC2CCCCC2)cc1)c1cccnc1	-31.7	-0.8	-1.8	-3.6	-1.3	282.8	.
Cn1c(=O)c2sccc2n2c(CCCC(=O)Nc3ccccc3)nnc12	2.0	-2.0	-4.7	0.2	-6.0	-9.9	.
O=C(CSc1ncn[nH]1)Nc1cccc(S(=O)(=O)N2CCCCCC2)c1	20.5	-8.2	-3.2	-0.1	-6.6	499.1*	0.0
CCN(CC)CCCNC(=O)c1cc2c(-c3cccc(OC)c3)nn(C)c2s1	20.2	26.4	-5.0	7.7	26.9	5.3	.
CCOC(=O)C1(Cc2cccc(Cl)c2)CCCN(C(=O)CCOC)C1 (centres undefined)	13.4	10.5	-3.5	-2.2	-18.7	389.4*	-0.1
O=C(Cc1cccs1)N1CCCC(c2nc3c(nnn3Cc3ccc(F)cc3)c(=O)[nH]2)C1 (centres undefined)	25.2	11.5	-3.0	-3.9	-36.0	532.9*	0.5
Cc1cc(C)c(NC(=O)CCN2CCN(Cc3ccccc3)CC2)c(C)c1	.	.	.	.	.	465.1*	0.0
CCN(CC)C(=O)Cn1c(=O)n(CCCC(=O)NCc2ccccc2)c(=O)c2sccc21	-9.1	1.1	-2.4	-0.8	-1.2	539.5*	0.7
Cc1nn(-c2ccc(Cl)cc2)c(=O)c2ccccc12	14.2	1.2	-3.0	-3.0	-3.1	.	.
COc1ccc(OC)c(S(=O)(=O)NCC(c2ccco2)N2CCc3ccccc32)c1 (centres undefined)	.	.	.	.	.	-1.3	.
Cc1ccc(-c2ccc(C(=O)Nc3ccccc3)o2)c2ccccc12	23.2	24.4	2.0	-0.9	-14.7	-11.3	.

Compound activity from PubChem BioAssay.
